Results from different studies.
Lines come from different studies, so protocols differ.
Target: SRSF protein kinase 3 (SRPK3, Homo sapiens, UniProt Q9UPE1)

SMILES	assay	conditions	endpoint	value
Cn1c2c(c3ccccc31)C(C#N)C(C)(C)NC2=O (centres unmarked)	thermal stability, DSF	10 µM	ΔTm	0.2 °C
COc1cc(-c2cn(C3CCc4c(F)cccc4N(CC(F)(F)F)C3=O)nn2)ccc1-n1cnc(C)c1 (centres unmarked)	cell-free assay, competition with immobilised ligand	1 µM	remaining binding	100%
Cn1c2c(c3ccc(Cl)c(Cl)c31)C(C#N)C1(CCNCC1)NC2=O (racemic)	thermal stability, DSF	10 µM	ΔTm	1.9 °C
CCCOc1ccc(OC)c(F)c1C(=O)c1ccc(C(=O)N[C@@H]2CNC[C@H]2NC(=O)c2ccc3[nH]ncc3c2)cc1	enzyme activity, inhibitor	10 µM	remaining activity	77%
CCN(CC)c1ccc(C2=NNC(=O)CC2C)cc1[N+](=O)[O-] (centres unmarked)	enzyme activity, inhibitor	10 µM	remaining activity	111%
O=C(Nc1ccc(Oc2ccc(F)cc2)cc1)N1CCc2ncccc2[C@H]1c1ccc(F)cc1	cell-free assay, competition with immobilised ligand	1 µM	remaining binding	100%
Cc1ccc(C(=O)Nc2ccc(CN3CCN(C)CC3)c(C(F)(F)F)c2)cc1C#Cc1cnc2cccnn12	enzyme activity, inhibitor	23.5 nM	remaining activity	96%
COc1cc2ncnc(Nc3ccc(Oc4ccccc4)c(C)c3C)c2cc1OC	enzyme activity, inhibitor	1 µM	inhibition	5%
CCOc1cc(-c2nncn2C)ccc1Nc1ncc2cc(C)nc(NCC(C)(C)C)c2n1	enzyme activity, inhibitor, FRET	1 µM	inhibition	< 15%
Cc1cnc(NC2CCOCC2)nc1-n1cnc(C(=O)NC(CN)c2cc(F)cc(Cl)c2)c1 (centres unmarked)	enzyme activity, inhibitor, radiometric	1 µM	remaining activity	114%
CCN(CC)CCNC(=O)c1c(C)[nH]c(/C=C2\C(=O)Nc3ccc(F)cc32)c1C	enzyme activity, inhibitor	10 µM	inhibition	15%
CN(C)C(=O)Cn1cc(-c2nc(C3(c4ccc(-c5cnc(N)nc5)cc4)CC3)no2)cn1	cell-free assay, competition with immobilised ligand	1 µM	remaining binding	100%
CC(C)(C)c1nc2c(s1)c1nc(N)ncc1c1ccc(NS(=O)(=O)c3c(F)cccc3F)c(F)c12	enzyme activity, inhibitor, radiometric	1 µM	remaining activity	97%
Cc1ccc(Nc2nccc(N(C)c3ccc4c(C)n(C)nc4c3)n2)cc1S(N)(=O)=O	enzyme activity, inhibitor	0.3 µM	inhibition	-13%
O=c1nc(-c2ccccn2)sc2ccccc12	binding, competition with immobilised ligand	1 µM	remaining binding	100%
CNC(=O)c1cc(Oc2ccc(NC(=O)Nc3ccc(Cl)c(C(F)(F)F)c3)cc2)ccn1	enzyme activity, inhibitor	0.3 µM	inhibition	-7%
Cc1cc(-n2nc(Cc3cc(F)cc(C(F)(F)F)c3)nc2C)ccc1C(N)=O	cell-free assay, competition with immobilised ligand	1 µM	remaining binding	100%
Cn1c2c(c3ccc(Cl)c(Cl)c31)C(C#N)C(C)(C)NC2=O (centres unmarked)	thermal stability, DSF	10 µM	ΔTm	1.5 °C
Nc1ncnc2occ(-c3ccc(NC(=O)Nc4cc(C(F)(F)F)ccc4F)cc3)c12	cell-free assay, inhibitor	20 µM	remaining signal	88%
CCC(=O)N[C@@H]1CC[C@H](C(=O)N(C)c2ccc(-c3nc4ccccc4o3)cc2)C1	cell-free assay, competition with immobilised ligand	1 µM	remaining binding	100%
